Test system: HEK-293T
Assay: Multiplex assay against HEK293T
Format: toxicity, cell-based
Conditions: human
Procedure, shortened: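 Cells stained live at seeding with Hoechst33342, BioTracker Green Microtubule Cytoskeleton Dye, MitoTracker Red and Annexin V Alexa Fluor 680 were imaged on a CQ1 microscope at 37°C and 5% CO2 after compound addition. Their classification by CellPathfinder machine-learning gating ran from Hoechst high-intensity objects versus normal cells, to healthy, pyknosed or fragmented nuclei among normal cells, to mitotic or apoptotic among pyknosed cells. Tubulin, mitochondrial-mass and membrane-permeability phenotypes are per cents of healthy-nucleus cells.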

[1] = 12 h, 1 µM, compound concentration 1 uM, replicate 1
[2] = 12 h, 1 µM, compound concentration 1 uM, replicate 2
[3] = 12 h, 10 µM, compound concentration 10 uM, replicate 1
[4] = 12 h, 10 µM, compound concentration 10 uM, replicate 2
[5] = 24 h, 1 µM, compound concentration 1 uM, replicate 1
[6] = 24 h, 1 µM, compound concentration 1 uM, replicate 2
[7] = 24 h, 10 µM, compound concentration 10 uM, replicate 1
[8] = 24 h, 10 µM, compound concentration 10 uM, replicate 2
[9] = 48 h, 1 µM, compound concentration 1 uM, replicate 1
[10] = 48 h, 1 µM, compound concentration 1 uM, replicate 2
[11] = 48 h, 10 µM, compound concentration 10 uM, replicate 1
[12] = 48 h, 10 µM, compound concentration 10 uM, replicate 2

Q: Which results are given for CN(C)c1ccnc2sc3c(=O)n(N4CCCCCC4)cnc3c12?
A: Population Apoptotic (%) [1]: 45%; Population Fragmented Nuclei (%) [1]: 9%; Population Healthy Nuclei (%) [1]: 76%; Population Hoechst High Intensity Objects (%) [1]: 4%; Population Membrane Permeable-Phenotype (%) [1]: 1%; Population Mitochondria Different-Phenotype (%) [1]: 50%; Population Mitotic Cells (%) [1]: 54%; Population Normal (%) [1]: 95%; Population Pyknosed Nuclei (%) [1]: 13%; Population Tubulin-Different-Phenotype (%) [1]: 43%; Total Cell Count [1]: 360; Population Apoptotic (%) [2]: 51%; Population Fragmented Nuclei (%) [2]: 5%; Population Healthy Nuclei (%) [2]: 82%; Population Hoechst High Intensity Objects (%) [2]: 8%; Population Membrane Permeable-Phenotype (%) [2]: 0%; Population Mitochondria Different-Phenotype (%) [2]: 67%; Population Mitotic Cells (%) [2]: 48%; Population Normal (%) [2]: 91%; Population Pyknosed Nuclei (%) [2]: 12%; Population Tubulin-Different-Phenotype (%) [2]: 25%; Total Cell Count [2]: 335; Population Apoptotic (%) [3]: 36%; Population Fragmented Nuclei (%) [3]: 4%; Population Healthy Nuclei (%) [3]: 81%; Population Hoechst High Intensity Objects (%) [3]: 10%; Population Membrane Permeable-Phenotype (%) [3]: 0%; Population Mitochondria Different-Phenotype (%) [3]: 78%; Population Mitotic Cells (%) [3]: 63%; Population Normal (%) [3]: 89%; Population Pyknosed Nuclei (%) [3]: 14%; Population Tubulin-Different-Phenotype (%) [3]: 79%; Total Cell Count [3]: 387; Population Apoptotic (%) [4]: 59%; Population Fragmented Nuclei (%) [4]: 9%; Population Healthy Nuclei (%) [4]: 72%; Population Hoechst High Intensity Objects (%) [4]: 13%; Population Mitochondria Different-Phenotype (%) [4]: 76%; Population Mitotic Cells (%) [4]: 40%; Population Normal (%) [4]: 86%; Population Pyknosed Nuclei (%) [4]: 17%; Population Tubulin-Different-Phenotype (%) [4]: 59%; Total Cell Count [4]: 308; Population Apoptotic (%) [5]: 30%; Population Fragmented Nuclei (%) [5]: 10%; Population Healthy Nuclei (%) [5]: 76%; Population Hoechst High Intensity Objects (%) [5]: 4%; Population Membrane Permeable-Phenotype (%) [5]: 1%; Population Mitochondria Different-Phenotype (%) [5]: 27%; Population Mitotic Cells (%) [5]: 70%; Population Normal (%) [5]: 95%; Population Pyknosed Nuclei (%) [5]: 12%; Population Tubulin-Different-Phenotype (%) [5]: 24%; Total Cell Count [5]: 510; Population Apoptotic (%) [6]: 25%; Population Fragmented Nuclei (%) [6]: 7%; Population Healthy Nuclei (%) [6]: 84%; Population Hoechst High Intensity Objects (%) [6]: 5%; Population Membrane Permeable-Phenotype (%) [6]: 0%; Population Mitochondria Different-Phenotype (%) [6]: 51%; Population Mitotic Cells (%) [6]: 74%; Population Normal (%) [6]: 94%; Population Pyknosed Nuclei (%) [6]: 7%; Population Tubulin-Different-Phenotype (%) [6]: 22%; Total Cell Count [6]: 470; Population Apoptotic (%) [7]: 42%; Population Fragmented Nuclei (%) [7]: 7%; Population Healthy Nuclei (%) [7]: 76%; Population Hoechst High Intensity Objects (%) [7]: 8%; Population Membrane Permeable-Phenotype (%) [7]: 0%; Population Mitochondria Different-Phenotype (%) [7]: 80%; Population Mitotic Cells (%) [7]: 57%; Population Normal (%) [7]: 91%; Population Pyknosed Nuclei (%) [7]: 16%; Population Tubulin-Different-Phenotype (%) [7]: 71%; Total Cell Count [7]: 428; Population Apoptotic (%) [8]: 66%; Population Fragmented Nuclei (%) [8]: 10%; Population Healthy Nuclei (%) [8]: 74%; Population Hoechst High Intensity Objects (%) [8]: 13%; Population Mitochondria Different-Phenotype (%) [8]: 75%; Population Mitotic Cells (%) [8]: 33%; Population Normal (%) [8]: 86%; Population Pyknosed Nuclei (%) [8]: 15%; Population Tubulin-Different-Phenotype (%) [8]: 53%; Total Cell Count [8]: 359; Population Apoptotic (%) [9]: 27%; Population Fragmented Nuclei (%) [9]: 13%; Population Healthy Nuclei (%) [9]: 78%; Population Hoechst High Intensity Objects (%) [9]: 2%; Population Membrane Permeable-Phenotype (%) [9]: 0%; Population Mitochondria Different-Phenotype (%) [9]: 23%; Population Mitotic Cells (%) [9]: 72%; Population Normal (%) [9]: 97%; Population Pyknosed Nuclei (%) [9]: 7%; Population Tubulin-Different-Phenotype (%) [9]: 14%; Total Cell Count [9]: 721; Population Apoptotic (%) [10]: 20%; Population Fragmented Nuclei (%) [10]: 11%; Population Healthy Nuclei (%) [10]: 82%; Population Hoechst High Intensity Objects (%) [10]: 3%; Population Membrane Permeable-Phenotype (%) [10]: 2%; Population Mitochondria Different-Phenotype (%) [10]: 31%; Population Mitotic Cells (%) [10]: 80%; Population Normal (%) [10]: 96%; Population Pyknosed Nuclei (%) [10]: 6%; Population Tubulin-Different-Phenotype (%) [10]: 15%; Total Cell Count [10]: 663; Population Apoptotic (%) [11]: 70%; Population Fragmented Nuclei (%) [11]: 15%; Population Healthy Nuclei (%) [11]: 72%; Population Hoechst High Intensity Objects (%) [11]: 8%; Population Membrane Permeable-Phenotype (%) [11]: 0%; Population Mitochondria Different-Phenotype (%) [11]: 66%; Population Mitotic Cells (%) [11]: 29%; Population Normal (%) [11]: 91%; Population Pyknosed Nuclei (%) [11]: 12%; Population Tubulin-Different-Phenotype (%) [11]: 54%; Total Cell Count [11]: 497; Population Apoptotic (%) [12]: 57%; Population Fragmented Nuclei (%) [12]: 11%; Population Healthy Nuclei (%) [12]: 75%; Population Hoechst High Intensity Objects (%) [12]: 6%; Population Mitochondria Different-Phenotype (%) [12]: 63%; Population Mitotic Cells (%) [12]: 42%; Population Normal (%) [12]: 93%; Population Tubulin-Different-Phenotype (%) [12]: 45%; Total Cell Count [12]: 450

— ChEMBL document CHEMBL5058577, “EUbOPEN Chemogenomics Library 2 (Multiplex)” (2022)
